Measured values reported in ChEMBL document CHEMBL4428038, “Overcoming chloroquine resistance in malaria: Design, synthesis and structure-activity relationships of novel chemoreversal agents” (Eur J Med Chem, 2016).
pEC50, pIC50: −log10 of the molar value. Active and inactive are the calls of the source. The rule behind the calls is not given here.

What was measured:
[1] = Resistance index, ratio of chloroquine IC50 for intermediate chloroquine-resistant Plasmodium falciparum 7G8 isolate MRA-154 CRT SVMNT haplotype mutant to chloroquine IC50 for chloroquine-sensitive Plasmodium falciparum 3D7 isolate MRA-102 at 500 nM
Summary of the method: (§1)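 Chloroquine IC50 was measured with the chemoreversal agent fixed at 500 nM in K1 or 7G8 and in sensitive 3D7 (means, n = 3). The resistance ratio is the chloroquine IC50 in K1 or 7G8 divided by the chloroquine IC50 in 3D7.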

[2] = Resistance index, ratio of chloroquine IC50 for chloroquine-resistant Plasmodium falciparum K1 isolate MRA-159 CRT CVIET haplotype mutant to chloroquine IC50 for chloroquine-sensitive Plasmodium falciparum 3D7 isolate MRA-102 at 500 nM; summary of the method: as §1
[3] = test system: T1, Chloroquine resistance transporter (Plasmodium falciparum), Q9N623 [K76T]; assay: Inhibition of CRT K76T mutant in chloroquine/artemisinin-resistant Plasmodium falciparum ARS233 assessed as reversal of chloroquine resistance by measuring reduction in chloroquine IC50 at 500 nM relative to chloroquine alone
T1 sequence (whole entry): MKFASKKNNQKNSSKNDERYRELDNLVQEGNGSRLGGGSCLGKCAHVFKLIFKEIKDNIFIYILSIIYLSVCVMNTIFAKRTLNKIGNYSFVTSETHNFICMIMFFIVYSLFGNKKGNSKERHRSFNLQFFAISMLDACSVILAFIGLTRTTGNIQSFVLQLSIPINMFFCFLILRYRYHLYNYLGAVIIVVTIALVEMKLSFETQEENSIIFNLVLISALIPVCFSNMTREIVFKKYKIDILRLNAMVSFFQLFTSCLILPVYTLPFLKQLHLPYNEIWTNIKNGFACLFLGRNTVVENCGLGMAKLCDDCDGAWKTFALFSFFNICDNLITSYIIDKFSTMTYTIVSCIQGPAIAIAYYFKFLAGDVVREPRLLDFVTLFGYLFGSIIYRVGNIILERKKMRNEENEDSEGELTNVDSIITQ

[4] = test system: T1, Chloroquine resistance transporter (Plasmodium falciparum), Q9N623 [K76T]; assay: Inhibition of CRT K76T mutant in chloroquine-resistant Plasmodium falciparum NHP4559 assessed as reversal of chloroquine resistance by measuring reduction in chloroquine IC50 at 500 nM relative to chloroquine alone
Plasmodium falciparum K1 = assay: Inhibition of CRT CVIET haplotype mutant in chloroquine-resistant Plasmodium falciparum K1 isolate MRA-159 assessed as reversal of chloroquine resistance by measuring reduction in chloroquine IC50 at 500 nM relative to chloroquine alone
[5] = Therapeutic index, ratio of IC50 for TAMH to EC50 for chloroquine-resistant Plasmodium falciparum K1 isolate MRA-159 CRT CVIET haplotype mutant; format: toxicity; conditions: mouse, TAMH cells; read-out: Ratio IC50/EC50
Summary of the method: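 Host-cell IC50 was measured by ATP-luminescence viability assay in TAMH hepatocytes (mean of n = 4 independent determinations) or AC10 cardiomyocytes. Each IC50 was divided by the K1 EC50, the concentration of chemoreversal agent that halves the chloroquine concentration needed for 50% parasite inhibition.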

Plasmodium falciparum [6] = assay: Intrinsic antimalarial activity against chloroquine-sensitive Plasmodium falciparum HB3 isolate MRA-155 assessed as reduction in parasite viability at 500 nM; format: functional, organism-based
Plasmodium falciparum [7] = assay: Potentiation of chloroquine-induced antimalarial activity against chloroquine-sensitive Plasmodium falciparum HB3 isolate MRA-155 assessed as reduction in chloroquine IC50 at 500 nM relative to chloroquine alone; format: functional
Plasmodium falciparum [8] = assay: Intrinsic antimalarial activity against chloroquine/artemisinin-resistant Plasmodium falciparum ARS233 harboring CRT K76T mutant assessed as reduction in parasite viability at 500 nM; format: functional, organism-based
Plasmodium falciparum [9] = assay: Intrinsic antimalarial activity against chloroquine-sensitive Plasmodium falciparum 3D7 isolate MRA-102 assessed as reduction in parasite viability at 500 nM; format: functional, organism-based
[10] = Cytotoxicity against human AC10 cells assessed as reduction in cell viability by CellTiter-Glo assay; format: cell-based
Summary of the method: (§2)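 For TAMH (hepatocyte line) and AC10 (cardiomyocyte line), viability was read by ATP luminescence (CellTiter-Glo), and the value reported is IC50.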

Plasmodium falciparum [11] = assay: Intrinsic antimalarial activity against chloroquine/artemisinin-resistant Plasmodium falciparum NHP4773 harboring CRT K76T mutant assessed as reduction in parasite viability at 500 nM; format: functional, organism-based
[12] = test system: T1, Chloroquine resistance transporter (Plasmodium falciparum), Q9N623 [K76T]; assay: Inhibition of CRT K76T mutant in chloroquine/artemisinin-resistant Plasmodium falciparum ARS272 assessed as reversal of chloroquine resistance by measuring reduction in chloroquine IC50 at 500 nM relative to chloroquine alone
[13] = Resistance index, ratio of EC50 for intermediate chloroquine-resistant Plasmodium falciparum 7G8 isolate MRA-154 CRT SVMNT haplotype mutant to EC50 for chloroquine-sensitive Plasmodium falciparum 3D7 isolate MRA-102
Summary of the method: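 EC50 is the concentration of chemoreversal agent that halves the chloroquine concentration needed to inhibit survival of half the parasites. It was derived from dose-dependent shifts in chloroquine IC50, measured in 7G8 and 3D7. The index is the 7G8 EC50 divided by the 3D7 EC50.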

Plasmodium falciparum [14] = assay: Intrinsic antimalarial activity against chloroquine/artemisinin-resistant Plasmodium falciparum ARS272 harboring CRT K76T mutant assessed as reduction in parasite viability at 500 nM; format: functional, organism-based
[15] = Inhibition of CRT CVIET haplotype mutant in chloroquine-resistant Plasmodium falciparum K1 isolate MRA-159 assessed as reversal of chloroquine resistance by measuring reduction in chloroquine IC50 relative to chloroquine alone
Summary of the method: (§3)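 Chloroquine IC50 was determined in the presence of a fixed 500 nM chemoreversal agent, against chloroquine alone. The RMI is the ratio of chloroquine IC50 with agent to chloroquine IC50 alone. Mean of n = 3; two-tailed t test versus chloroquine without agent.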

TAMH = assay: Cytotoxicity against TAMH assessed as reduction in cell viability by CellTiter-Glo assay; format: cell-based; conditions: Mus musculus; summary of the method: as §2
Plasmodium falciparum [16] = assay: Intrinsic antimalarial activity against intermediate chloroquine-resistant Plasmodium falciparum 7G8 isolate MRA-154 harboring CRT SVMNT haplotype mutant assessed as reduction in parasite viability at 500 nM; format: functional, organism-based
[17] = Permeability of compound incubated for 6 hrs at pH 7.4 by PAMPA; format: ADME; conditions: read-out: Peff
Plasmodium falciparum [18] = assay: Intrinsic antimalarial activity against chloroquine-resistant Plasmodium falciparum NHP4559 harboring CRT K76T mutant assessed as reduction in parasite viability at 500 nM; format: functional, organism-based
Plasmodium falciparum [19] = assay: Intrinsic antimalarial activity against chloroquine-resistant Plasmodium falciparum Dd2 isolate MRA-156 harboring CRT K76T mutant assessed as reduction in parasite viability at 500 nM; format: functional, organism-based
Plasmodium falciparum [20] = assay: Potentiation of chloroquine-induced antimalarial activity against chloroquine-sensitive Plasmodium falciparum 3D7 isolate MRA-102 assessed as concentration required for 50% reduction in chloroquine IC50 at 500 nM relative to chloroquine alone; format: functional, organism-based
[21] = test system: Plasmodium falciparum 7G8; assay: (§4) Inhibition of CRT SVMNT haplotype mutant in intermediate chloroquine-resistant Plasmodium falciparum 7G8 isolate MRA-154 assessed as reversal of chloroquine resistance by measuring reduction in chloroquine IC50 relative to chloroquine alone; summary of the method: as §3
[22] = as §4; summary of the method: as §3

## c1ccc(CN[C@@H]2C3CCN(CC3)[C@@H]2Cc2ccccc2)cc1 (relative stereo)
[1]
  Ratio IC50: 3.9
[2]
  Ratio IC50: 6.4
[3]
  Ratio IC50: 0.43
[4]
  Ratio IC50: 0.47
Plasmodium falciparum K1
  Ratio IC50: 0.39
[5]
  selectivity ratio: > 588
Plasmodium falciparum [6]
  Activity: inactive
Plasmodium falciparum [7]
  Ratio IC50: 1.12
Plasmodium falciparum [8]
  Activity: inactive
Plasmodium falciparum [9]
  Activity: inactive
[10]
  pIC50: 4.15
Plasmodium falciparum [11]
  Activity: inactive
[12]
  Ratio IC50: 0.43
[13]
  Ratio EC50: 2
Plasmodium falciparum [14]
  Activity: inactive
[15]
  pEC50: 6.77
TAMH
  pIC50: < 4.00
Plasmodium falciparum [16]
  Activity: inactive
[17]
  Papp at 6 h: 19.2 ×10⁻⁶ cm/s
Plasmodium falciparum [18]
  Activity: inactive
Plasmodium falciparum [19]
  Activity: inactive
Plasmodium falciparum [20]
  Activity: inactive
[21]
  inhibition: Dose-dependent effect
[22]
  pEC50: 6.42
